For assay [1], the target named is T1, Protein cereblon/Induced myeloid leukemia cell differentiation protein Mcl-1 (Homo sapiens, UniProt Q07820+Q96SW2). Put plainly: Induction of CRBN-mediated Mcl-1 degradation in human HeLa cells assessed as relative abundance at 1 uM after 12 hrs by Western blot analysis (reference value: 1). It is filed as cell-based. (In general: Immunoblotting shows a protein as a band on a membrane.)

Assay [2] has as its target Induced myeloid leukemia cell differentiation protein Mcl-1 (Homo sapiens, UniProt Q07820). Nature of the assay: Inhibition of biotinylated Bim peptide (81 to 106 residues) binding to His-tagged human Mcl-1 expressed in Escherichia coli BL21 (DE3) cells preincubated for 1 hr followed by biotinylated Bim peptide addition measured after 2 hrs by ELISA. Put shortly: (§1)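 Inhibitor serially diluted (100–0.1 µM) from 10 mM DMSO stock, preincubated 1 h with 200 nM His-tagged protein in PBS (final DMSO 4%), then added 2 h to streptavidin plates holding biotin-Bim (plated at 0.09 mg/mL). Incubations at 4 °C. Detection with HRP anti-His, TMB 30 min, H2SO4 stop, A450. IC50 averaged from three independent experiments, with SD.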

For assay [3], the target named is T2, Protein cereblon/Apoptosis regulator Bcl-2 (Homo sapiens, UniProt P10415+Q96SW2). Put plainly: Induction of CRBN-mediated Bcl-2 degradation in human HeLa cells assessed as relative abundance at 1 uM after 12 hrs by Western blot analysis (reference value: 1). It is filed as cell-based.
Assay [4] has as its target T1, Protein cereblon/Induced myeloid leukemia cell differentiation protein Mcl-1. Put plainly: Induction of CRBN-mediated Mcl-1 degradation in human HeLa cells at 10 uM after 12 hrs by Western blot analysis relative to control. It is filed as cell-based.
The target of assay [5] is T2, Protein cereblon/Apoptosis regulator Bcl-2. Put plainly: Induction of CRBN-mediated Bcl-2 degradation in human HeLa cells at 10 uM after 12 hrs by Western blot analysis relative to control. It is filed as cell-based.
The target in assay [6] is T1, Protein cereblon/Induced myeloid leukemia cell differentiation protein Mcl-1. Nature of the assay: Induction of CRBN-mediated Mcl-1 degradation in human HeLa cells assessed as relative abundance at 10 uM after 12 hrs by Western blot analysis (reference value: 1). It is filed as cell-based.
The target of assay [7] is T2, Protein cereblon/Apoptosis regulator Bcl-2. Nature of the assay: Induction of CRBN-mediated Bcl-2 degradation in human HeLa cells assessed as relative abundance at 10 uM after 12 hrs by Western blot analysis (reference value: 1). It is filed as cell-based.
Assay [8] concerns the target Apoptosis regulator Bcl-2 (Homo sapiens, UniProt P10415). Put plainly: Inhibition of biotinylated Bim peptide (81 to 106 residues) binding to His-tagged human Bcl-2 expressed in Escherichia coli BL21 (DE3) cells preincubated for 1 hr followed by biotinylated Bim peptide addition measured after 2 hrs by ELISA. Put shortly: as §1
For orientation: In an ELISA, binding on a coated surface is turned into a signal by an enzyme label.

For a further assay, the system named is NCI-H23. Put plainly: Cytotoxicity against human H23 cells incubated for 24 hrs by CCK8 assay. It is filed as functional, cell-based. Put shortly:
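H23 cells seeded at 4 × 10^4 per mL in RPMI with 10% FBS, L-glutamine and pen/strep. Treated 24 h at various concentrations or with DMSO vehicle (0.05%). Viability read by CCK8 and normalized against cell-free background and untreated cultures; mean ± s.e.m., n=3.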
In general terms: Tetrazolium dyes change colour on reduction, which living cells bring about.

Assay [9] deals with T1, Protein cereblon/Induced myeloid leukemia cell differentiation protein Mcl-1. Put plainly: Induction of CRBN-mediated Mcl-1 degradation in human HeLa cells assessed as formation of ubiquitin adducts of Mcl-1 at 1 to 10 uM after 12 hrs by Western blot analysis. It is filed as cell-based.
Assay [10] addresses T2, Protein cereblon/Apoptosis regulator Bcl-2. Nature of the assay: Protac activity at CRBN/Bcl-2 in human HeLa cell lysates assessed as ternary complex formation by Western blot analysis based pull-down assay. It is filed as subcellular. To be noted: Lysate. Put shortly: (§2)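 HeLa lysate (25×10^6 cells, 1% Triton X-100 IP buffer), 1 mg total protein, incubated overnight with 1 µg CRBN antibody across a compound concentration gradient. Capture on protein A+G agarose, three Triton washes, boiled in loading buffer. Mcl-1, Bcl-2 and CRBN detected by immunoblotting. n=3 independent samples.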

Assay [11] addresses T1, Protein cereblon/Induced myeloid leukemia cell differentiation protein Mcl-1. Nature of the assay: Protac activity at CRBN/Mcl-1 in human HeLa cell lysates assessed as ternary complex formation by Western blot analysis based pull-down assay. It is filed as subcellular. Particulars: Lysate. Put shortly:
as §2

Assay [12] concerns the target T2, Protein cereblon/Apoptosis regulator Bcl-2. Nature of the assay: Induction of CRBN-mediated Bcl-2 degradation in human HeLa cells assessed as reduction in Bcl-2 level at 10 uM after 12 hrs by Western blot analysis. It is filed as cell-based.
For assay [13], the target named is T1, Protein cereblon/Induced myeloid leukemia cell differentiation protein Mcl-1. Nature of the assay: Induction of CRBN-mediated Mcl-1 degradation in human HeLa cells assessed as Mcl-1 level at 10 uM after 12 hrs by Western blot analysis. It is filed as cell-based.

Calls of active or inactive are those of the source. The rule behind the calls is not given here. Where only a bound is given, the exact number is not on record here.

T2 sequence (P10415 whole entry, looked up): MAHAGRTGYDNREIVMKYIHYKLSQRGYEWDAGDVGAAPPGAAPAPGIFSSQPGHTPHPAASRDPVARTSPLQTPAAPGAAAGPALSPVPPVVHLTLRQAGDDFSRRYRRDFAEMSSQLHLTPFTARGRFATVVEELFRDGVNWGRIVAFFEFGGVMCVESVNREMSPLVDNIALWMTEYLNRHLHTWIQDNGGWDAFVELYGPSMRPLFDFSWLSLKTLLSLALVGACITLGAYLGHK
T2 sequence (Q96SW2 whole entry, looked up): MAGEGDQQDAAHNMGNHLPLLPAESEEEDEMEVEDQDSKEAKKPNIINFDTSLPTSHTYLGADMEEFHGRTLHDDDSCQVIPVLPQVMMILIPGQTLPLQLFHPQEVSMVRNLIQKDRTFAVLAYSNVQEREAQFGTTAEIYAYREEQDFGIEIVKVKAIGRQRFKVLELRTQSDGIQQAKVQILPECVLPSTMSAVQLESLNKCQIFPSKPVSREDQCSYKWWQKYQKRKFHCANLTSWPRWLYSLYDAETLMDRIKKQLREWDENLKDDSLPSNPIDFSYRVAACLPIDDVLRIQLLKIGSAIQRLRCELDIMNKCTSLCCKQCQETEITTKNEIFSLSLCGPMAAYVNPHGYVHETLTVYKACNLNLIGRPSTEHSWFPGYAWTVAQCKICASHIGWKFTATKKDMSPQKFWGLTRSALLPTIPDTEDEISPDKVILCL
Chain of Apoptosis regulator Bcl-2 (P10415 whole entry, the tested form may be a part): as the sequence (P10415 whole entry, looked up) above
T1 sequence (Q07820 whole entry, looked up): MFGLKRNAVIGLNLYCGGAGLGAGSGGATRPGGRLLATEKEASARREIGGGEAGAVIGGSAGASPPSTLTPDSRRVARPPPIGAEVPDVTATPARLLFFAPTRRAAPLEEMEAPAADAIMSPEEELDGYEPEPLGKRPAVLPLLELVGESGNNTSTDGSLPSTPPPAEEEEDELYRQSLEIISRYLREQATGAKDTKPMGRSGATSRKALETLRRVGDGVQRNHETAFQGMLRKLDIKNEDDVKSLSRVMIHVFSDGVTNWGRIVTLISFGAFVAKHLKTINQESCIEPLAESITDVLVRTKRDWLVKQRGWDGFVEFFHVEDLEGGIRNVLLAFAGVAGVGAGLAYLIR
T1 sequence (Q96SW2 whole entry, looked up): as the sequence (Q96SW2 whole entry, looked up) above
Chain of Induced myeloid leukemia cell differentiation protein Mcl-1 (Q07820 whole entry, the tested form may be a part): as the sequence (Q07820 whole entry, looked up) above

As to `N#CC1=C(NCCC(=O)NCCNc2cccc3c2C(=O)N(C2CCC(=O)NC2=O)C3=O)c2ccc(Sc3ccc(Br)cc3)c3cccc(c23)C1=O` (stereo not given), the fold change (FC) in [1], in assay [3], in assay [6] and in [7] was 1 each time. Further, the IC50 in assay [2] amounted to 10.6 µM; in assay [8] it was 10.5 µM. Further, the Activity in assay [4] and in assay [5] was < 20% throughout.
`O=C(CCCCC(=O)NCCN1C(=O)c2cccc3c(Sc4ccc(Br)cc4)ccc(c23)C1=O)NCCNc1cccc2c1C(=O)N(C1CCC(=O)NC1=O)C2=O` (stereo not given): the fold change (FC) in assay [1], in [3], in assay [6] and in assay [7] was 1 in each case. Further, the IC50 in [2] was found to be 7.89 µM; in assay [8], 15.2 µM.
In the case of `O=C(CCCCCNc1cccc2c1C(=O)N(C1CCC(=O)NC1=O)C2=O)NCCCCCCNC(=O)CCCCC(=O)NCCN1C(=O)c2cccc3c(Sc4ccc(Br)cc4)ccc(c23)C1=O` (stereo not given), the fold change (FC) is 1 in assay [1], 1 in assay [3], 0.9 in [6] and 0.9 in [7]. Also, the figures for the IC50 in assay [2] and in [8] were 15.1 µM and 13.5 µM, respectively.
For `COC(=O)CCCCC(=O)NCCN1C(=O)c2cccc3c(Sc4ccc(Br)cc4)ccc(c23)C1=O`, the concentration for half-maximal inhibition (IC50) in assay [2] was determined as 5.95 µM; in [8], 4.78 µM.
With `O=C(CCCCC(=O)NCCN1C(=O)c2cccc3c(Sc4ccc(Br)cc4)ccc(c23)C1=O)NCCCCNc1cccc2c1C(=O)N(C1CCC(=O)NC1=O)C2=O` (stereo not given), the fold change (FC) in [1] stood at 1; in [3], 1; in assay [6], 0.9; in [7], 1. In addition, the results for the IC50 in assay [2] and in assay [8] were 1.51 µM and 10 µM, respectively.
On to `Cc1nn(C)c(COc2ccc(N3CCN(S(=O)(=O)N(C)C)CC3)cc2)c1-c1cccc2c(CCCOc3cccc4ccccc34)c(C(=O)O)n(CCN3CCOCC3)c12`, for which the result with NCI-H23 was Active.
For `N#CC1=C(NCCC(=O)NCCCCNc2cccc3c2C(=O)N(C2CCC(=O)NC2=O)C3=O)c2ccc(Sc3ccc(Br)cc3)c3cccc(c23)C1=O` (stereo not given), the fold change (FC) is 0.9 in [1], 1 in assay [3], 0.8 in [6] and 1 in assay [7]. The IC50 in [2] came out at 9.95 µM; in assay [8] it was 9.71 µM. Further, the Activity in assay [4] and in assay [5] was < 20% throughout.
For the compound `N#CC1=C(NCCC(=O)NCCOCCOCCNc2cccc3c2C(=O)N(C2CCC(=O)NC2=O)C3=O)c2ccc(Sc3ccc(Br)cc3)c3cccc(c23)C1=O` (stereo not given), the fold change (FC) in [1] came to 1.8; in [3] it was 1; in [6] it was 2.2; in assay [7], 1. The IC50 in assay [2] came out at 2.29 µM; in [8] it was 2.24 µM. For the same compound, the Activity in assay [4] and in assay [5] was < 20% each time. Further, the result in assay [9] was inactive.
Regarding `COC(=O)CCNC1=C(C#N)C(=O)c2cccc3c(Sc4ccc(Br)cc4)ccc1c23`, the IC50 turned out to be 3.46 µM in assay [2] and 4.52 µM in assay [8].
Take `N#CC1=C(NCCC(=O)NCCCCCC(=O)NCCCCCCNc2cccc3c2C(=O)N(C2CCC(=O)NC2=O)C3=O)c2ccc(Sc3ccc(Br)cc3)c3cccc(c23)C1=O` (stereo not given): the fold change (FC) is 1.2 in assay [1], 1.1 in assay [3], 1.5 in assay [6] and 1 in [7]. Also, the IC50 was found to be 16 µM in assay [2] and 11.6 µM in assay [8]. Besides, the Activity in assay [4] and in [5] was < 20% each time. In addition, the outcome in assay [9] was inactive.
In the case of `N#CC1=C(NCCC(=O)NCCCCCCNc2cccc3c2C(=O)N(C2CCC(=O)NC2=O)C3=O)c2ccc(Sc3ccc(Br)cc3)c3cccc(c23)C1=O` (stereo not given), the fold change (FC) came out at 0.9 in [1], 1 in assay [3], 0.8 in assay [6] and 1.1 in assay [7]. The result in assay [10] and in [11] was inactive. In addition, the figures for the IC50 in assay [2] and in assay [8] were 7.65 µM and 1.94 µM, respectively. Also, the Activity in [4] and in assay [5] was < 20% throughout.
As to `O=C(CCCCC(=O)NCCN1C(=O)c2cccc3c(Sc4ccc(Br)cc4)ccc(c23)C1=O)NCCCCCCCCNc1cccc2c1C(=O)N(C1CCC(=O)NC1=O)C2=O` (stereo not given), the fold change (FC) in [1] turned out to be 1; in assay [3], 0.9; in assay [6] it was 1; in assay [7] it was 0.9. For the same compound, the IC50 in [2] was 5.4 µM; in assay [8], 7.66 µM.
On to `N#CC1=C(C#N)c2ccc(Sc3ccc(Br)cc3)c3cccc(c23)C1=O`, for which the result in [12], in assay [4], in [5] and in [13] was inactive. Besides, the IC50 in assay [2] was 2.03 µM; in [8], 2.31 µM. Moreover, the fold change (FC) in assay [6] and in assay [7] was 1 throughout.
Take `CC(C)(C)c1ccc(C(=O)NCCN2C(=O)c3cccc4c(Sc5ccc(Br)cc5)ccc(c34)C2=O)cc1`: the outcome in assay [12], in assay [4], in assay [5] and in assay [13] was inactive. The IC50 in assay [2] came out at 4.45 µM; in [8], 3.18 µM. In the assay on NCI-H23, the outcome was Active. Moreover, the fold change (FC) in assay [6] and in assay [7] was 1 each time.

As a reminder, the IC50 is the midpoint of a concentration-inhibition curve. Low readings indicate inhibition by little substance, high ones a need for much substance.

The record behind these values is ChEMBL document CHEMBL4321796, “Proteolysis Targeting Chimeras for the Selective Degradation of Mcl-1/Bcl-2 Derived from Nonselective Target Binding Ligands” (J Med Chem, 2019).
